MPTP block: inhibitors of mitochondrial permeability transition pore; 360,000 tested, 1.4% active; isolated mouse mitochondria, Ca2+ swelling absorbance, 30 min; inhibition, % at 10 µM;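 active = inhibition of 50% or more, scaled per plate between neutral and stimulator controls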;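 note: 0% = DMSO wells given calcium and 100% = 1 mM EGTA wells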
T cruzi inh: T. cruzi replication inhibition; T. cruzi beta-gal in NIH3T3, luminescence, 90 h; inhibition, % (concentration not given with the values); 300,000 tested, 1.4% active;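 active = mean inhibition across valid replicates above about 55%, limit read from the data; inconclusive = mean below that limit but half or more replicates reach it; inactive = mean below it, under half of replicates reach it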;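 note: signal also drops with host cell toxicity which is not excluded here; 0% = plate median of DMSO wells and 100% = zero luminescence signal; higher percent means less beta-gal luminescence so fewer parasites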
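Material: NIH/3T3 host cells with β-galactosidase reporter T. cruzi; Input: 5,000 host fibroblasts per well; Medium: DMEM, 2% fetal bovine serum; Compound: 50 nL DMSO compound solution per well; Schedule: 3 h host attachment, then at least 90 h co-culture; Detection: luminescent β-galactosidase signal after 60 min lysis.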
Lipid droplet: modulators of hepatic lipid droplet formation | AML12 mouse hepatocytes, oleate lipid droplets, BODIPY imaging | inhibition, % at 6.5 µM | 240,000 tested, 0.4% active | AID 1656;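 active = lipid droplet intensity inhibited by at least 50%, with more than 500 cells counted; inconclusive = wells with under 300 cells, treated as cytotoxic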
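Material – mouse AML12 hepatocyte cell line, fixed after treatment · Compound dosing – one dose, 6.5 µM compound · Times – compound with oleate, overnight · Measured by – Image-based BODIPY and DAPI two-channel analysis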
L major viab: inhibitors of Leishmania major promastigote growth; Leishmania major promastigotes, resazurin fluorescence viability; inhibition, % at 10 µM; 200,000 tested, 9% active; in the data active = inhibition above about 50%;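 note: promastigotes grown with compound for 44 hours at 28 °C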
Redox H2O2 prof: compounds producing H2O2 with reducing agent – biochemical, NIH compound library profiling, artefact control for MLSCN library redox annotation, primary screen. DTT-dependent redox cycling H2O2, phenol red/HRP absorbance; 100% = 100 µM peroxide control, 0% = buffer. activation, % at 10 µM. AID 878. 200,000 tested, 0.03% active;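 active = activation of at least 50% relative to the plate's high and low controls in the primary single-dose screen; inactive = activation below 50%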;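 note: compound incubated with DTT at 0.8 mM final as the reducing agent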
Starred values were filed as active, the others as inactive; ? = inconclusive; · = not tested or not shown. Only a selection was taken, and hits are over-represented in it overall.

SMILES	MPTP block	T cruzi inh	Lipid droplet	L major viab	Redox H2O2 prof
Cc1cc(/C=C(\C#N)C(=O)NCc2ccco2)c(C)n1C1CCCC1	7	4	-7	72*	0
COc1cccc(/C=N/NC(=O)c2cc(-c3cccn3C)n[nH]2)c1O	2	3	6	98*	0
CCc1c(C)c(C#N)c2nc3ccccc3n2c1NCC1CCCO1 (stereo unspecified)	1	38	3	68*	0
CC(C)(C)NC(=O)C(c1ccncc1)N(Cc1ccco1)C(=O)c1ccc(-c2ccccc2)[nH]1 (stereo unspecified)	0	3	5	74*	0
COc1ccc(C(=O)N/N=C/c2ccc3cccc(OCc4ccccc4)c3n2)cc1	1	31	·	65*	-5
O=C(CS(=O)CC(=O)Nc1cccnc1)Nc1ccc(F)cc1 (stereo unspecified)	-3	-6	-5	·	·
O=C1CSC(c2nn(-c3ccccc3)cc2-c2cc3ccccc3oc2=O)N1Cc1ccco1 (stereo unspecified)	0	17	·	52*	2
CCC(C)(C)NC(=O)c1ccc(Sc2nncn2C)c([N+](=O)[O-])c1	24	2	5	50*	0
O=C(O)C(c1ccccc1)C1(O)CC2CCC1C2 (stereo unspecified)	-1	·	·	·	·
Cc1cccc(NC(=O)CSc2n[nH]c(-c3ccncc3)n2)c1C	-3	8	1	·	·
CC(=O)c1cccc(NC(=O)NC2CCCCCCC2)c1	0	2	26	·	·
O=C(CN1C(=O)c2ccccc2S1(=O)=O)NC1CCCC1	-1	-11	-6	-5	-2
O=S(=O)(Nc1cccc2cccnc12)c1ccccc1	-2	11	-15	·	·
N#Cc1c2c(c(NCCCN3CCOCC3)n3c1nc1ccccc13)CCC2	0	20	·	63*	2
CN(c1ccc(C(=O)Nc2cccc([N+](=O)[O-])c2)cc1)S(C)(=O)=O	4	0	13	7	-1
O=C(C1=C(O)C(=O)N(CC2CCCO2)C1c1cccc(Cl)c1)c1ccco1 (stereo unspecified)	1	-18	-12	·	·
COc1ccc(Nc2nc3c(C)cccn3c(=O)c2C=NCc2ccccc2)cc1	2	50	0	63*	0
CCCC(c1nnnn1CC(=O)OCC)N(Cc1cc2c(C)cc(C)cc2[nH]c1=O)C1CCCC1 (stereo unspecified)	1	21	·	55*	2
c1ccc(-c2n[nH]c(-c3ccccc3)c2-c2nc3ccccc3[nH]2)cc1	-1	18	·	92*	0
CNc1ccc(/C=C2\CSc3ccccc3C2=O)cc1[N+](=O)[O-]	7	1	-18	99*	0
C#CC(=O)N(c1cc(OC)ccc1OC)C(C(=O)NC1CCCC1)c1cccs1 (stereo unspecified)	-2	33	·	101*	-4
Cc1ccc(C(=O)CCNc2ccc(Br)cc2)o1	12	14	-17	10	1
CCCn1cc(CN2CCC(N3CCC(C(=O)N4CCOCC4)CC3)CC2)c(C)n1	2	-3	2	·	·
O=C(COc1cccc(C(F)(F)F)c1)N1CCN(c2ccc(O)cc2)CC1	7	-6	-2	11	0
Cc1ccc(/C=C2\SC(=S)N(c3cccnc3)C2=O)o1	1	62*	-3	·	·
SMILES	MPTP block	T cruzi inh	Lipid droplet	L major viab	Redox H2O2 prof
O=C(NCC(c1cccnc1)N1CCN(c2ccccc2F)CC1)C1CCCCC1 (stereo unspecified)	-4	-13	0	71*	0
NS(=O)(=O)c1ccc(Nc2nc(-c3ccc(O)cc3O)cs2)cc1	1	-10	0	63*	0
CN1/C(=C\C(=O)c2cccc(S(=O)(=O)N3CCCCC3)c2)C(C)(C)c2ccccc21	2	43	-9	99*	2
CCC1CSC(Nc2ccc(C(=O)/C=C/c3cccc(C)c3)cc2)=N1 (stereo unspecified)	12	60*	-8	14	2
CC(Nc1c([N+](=O)[O-])c(=O)oc2ccccc12)C(Cl)c1ccccc1 (stereo unspecified)	8	-1	·	56*	-2
Cc1csc(=O)n1CCC(=O)OCC(=O)c1ccc(Br)cc1	0	-17	·	·	·
Cc1ccc(C(=O)N2CCN(c3ccccc3F)CC2)cc1S(=O)(=O)N1CCOCC1	-2	6	12	-2	-1
Cc1cn(CC(=O)NCC(C)c2ccccc2)c(=O)[nH]c1=O (stereo unspecified)	-3	·	·	·	·
CN1CCN(c2ccc(S(=O)(=O)N3CCCCC3)cc2NC(=O)COc2ccc(F)cc2)CC1	-3	64*	·	·	·
O=C(CN1CCN(Cc2ccccc2)CC1)N/N=C/c1ccc(Br)s1	2	2	-8	·	·
CCCn1nnc(NC(=O)c2cccc(OCc3ccccc3)c2)n1	40	-3	5	52*	-1
COc1cc(-c2nnc(SCc3ccccc3Cl)o2)cc(OC)c1OC	-1	29	-14	1	1
Cc1cc(C)cc(NC(=O)NCc2c(-c3ccccc3)noc2C)c1	26	-11	-7	·	·
CC1=C(C#N)c2nc(N)c(C#N)c(C)c2/C1=C\c1ccc(OCC(=O)O)c(Cl)c1	4	-11	·	·	·
CCCCN(CC)CCCNC(=S)Nc1ccc2nc3n(c(=O)c2c1)CCCCC3	18	56*	-4	5	0
COc1ccc(CC(=O)N/N=C(\C)c2cccnc2)cc1	-2	-29	-1	·	·
O=C(c1cc2sccc2n1Cc1ccc(F)cc1)N1CCCc2ccccc21	1	39	-43	78*	1
COc1ccc(NC(=O)CCC(=O)c2cccs2)cc1Cl	2	7	12	·	·
O=[N+]([O-])c1ccc(Nc2nc(N/N=C\c3ccc4c(c3)OCO4)nc(N3CCCCC3)n2)cc1	3	50	·	100*	3
CCOC(=O)COc1ccc2ccccc2c1/C=C/[N+](=O)[O-]	1	11	3	90*	0
CC(=O)N1CCN(C(=O)c2ccc(OC3CCN(Cc4ccccn4)CC3)cc2)CC1	1	3	-2	·	·
CN(Cc1ccco1)Cc1ccc(O)c2ncccc12	4	·	·	·	·
CCOc1ccc(N(CC(=O)NCCSCc2ccco2)S(=O)(=O)c2ccc(C)cc2)cc1	-1	6	-10	·	·
Fc1ccc(C2=Nn3c(nnc3-c3n[nH]c4c3CCC4)SC2)cc1	-1	13	·	51*	1
Cc1ccc(N2C(=O)C3C4C=CC(CNC(=S)N5CCN(c6ccccc6)CC5)(O4)C3C2=O)cc1 (stereo unspecified)	4	7	5	-4	1
CC(C)c1ccccc1NC(=O)c1cccc(NC(=O)c2ccccc2)c1	2	3	12	91*	0
CN(CCc1ccccc1)C(=O)c1ccc(NC(=O)Cc2ccc(NC(=O)C3CCCN(S(=O)(=O)c4cccc([N+](=O)[O-])c4)C3)cc2)cc1 (stereo unspecified)	1	·	·	·	·
CCn1ccnc1CN(C)Cc1cn(-c2ccc(C)cc2)nc1-c1ccc(F)cc1	-2	48	-3	100*	0
Cc1nc(SCC(=O)O)c(C#N)c2c1CCCC2	0	-7	0	·	·
COC(=O)C1=CN(Cc2ccc(OC)cc2)C=C(C(=O)OC)C1c1ccsc1	0	21	1	100*	0

Screens: PubChem, several laboratories
